Data set [1] has as its system multiple subtypes of breast cancer. Description: Overall recurrence in multiple breast cancer animal models. The format is in vivo, mice.
The test system of the next data set is PDX tumour margins. Description: Histological analysis. As to conditions: PDX model, H&E and Ki-67, sixteen mammary tissue samples from eight mice. It counts as in vivo, NSG mice. The method, boiled down:
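Tumour-margin tissue (~2 mm³) taken at the 6 and 12 o'clock positions around resected PDX tumours in NSG mice. Samples were fixed 24 h in buffered 3.7% formalin, then moved to 70% ethanol. They were paraffin-embedded and cut into 4 μm sections for staining.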

Data set [2] deals with TNBC MDA-MB-231 or ER-positive IOWA-1T tumours. As to the kind of experiment: Intraoperative imaging of orthotopic MFP xenografts, recurrence follow-up. Conditions: 0.5 mg/kg i.v.; for average volume of the recurrent tumours: four weeks after tumour resection. The format is in vivo, athymic mice. Put shortly: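 MDA-MB-231 or IOWA-1T cells were injected s.c. at the nipple base into the fourth abdominal fat pad of athymic mice. Once tumours formed, mice received PBS, free dye or test compound at 0.5 mg/kg i.v. After 24 h, tumours were resected with a 2 mm margin under NIR camera monitoring. PBS controls were resected by palpation and direct visualization only. Adverse events during removal and later recurrence at the resection site were recorded.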

In data set [3] the test system is triple-negative PDX cells (stage IV) tumours. As to the kind of experiment: Image-guided tumour resection in a PDX tumour model, recurrence follow-up. The format is in vivo, NSG mice. As to conditions: four weeks after image-guided surgery. The method, boiled down:
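Female NSG mice, 4–5 weeks old, carried triple-negative PDX (stage IV) tumours in the mammary fat pads. At 200–300 mm³ they were randomized into five groups: test probe, free dye, two control peptide–dye conjugates, or PBS. Agents were given i.v. (tail vein) at an equivalent of 0.5 mg/kg. After 24 h, tumours were excised with a ~2 mm margin under NIR camera guidance (not for PBS). Wounds were sutured, and recurrence was assessed 4 weeks later.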

The conditions of data set [4]: cited from earlier work.
Data set [5] deals with MDA-MB-231 human breast cancer tumours. It counts as in vivo, athymic mice. Conditions: 0.2–1.0 mg/kg i.v., imaged 6–72 h, PDE unit, normal tissue thigh. Put shortly:
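Female athymic mice, 4–5 weeks old, bore s.c. MDA-MB-231 tumours (1.0 × 10⁶ cells, right back). They received test compound or free dye i.v. (tail vein) at 0.2, 0.5 or 1 mg/kg. Prescans were taken before injection, and 800 nm NIR imaging followed at 6–72 h. The tumour-to-background ratio used ROIs over the whole tumour and over normal tissue (thigh muscle). Statistics: ANOVA.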

The values that follow come from article PMC8814381 (EBioMedicine, 2022).

In data set [1] (from tumour recurrence rate 8%, N = 2/24), “ICG-p28: NIR fluorescence imaging probe composed of tumour-targeting peptide p28 and the NIR dye indocyanine green (ICG)” came in with a specificity of 92%. Also, the positive margin rate entry in the data set with PDX tumour margins was “malignant cell free margin”. Moreover, in data set [2], the “adverse events related to administration during tumour removal” value is given as “no apparent adverse events” and the “average volume of the recurrent tumours” value is given as 197 mm^3. The “average volume of the recurrent tumours” value in data set [3] is reported as 403 mm^3.
Take “p28: Pseudomonas aeruginosa azurin-derived cell-penetrating peptide, tested in two phase I clinical trials”: in data set [4], the stability entry is “stable” and the water solubility entry is “highly water soluble”.
For the molecule `CC1(C)C(/C=C/C=C/C=C/C=C2\N(CCCCS(=O)(=O)O)c3ccc4ccccc4c3C2(C)C)=[N+](CCCCS(=O)(=O)[O-])c2ccc3ccccc3c21` [ICG, indocyanine green], in data set [1] (Figures 4,6 pooled), the “average recurrent tumour volume, multiple subtypes of breast cancer” value was determined as 1188 mm^3. In addition, in data set [2], the “adverse events related to administration during tumour removal” value was “no apparent adverse events” and the “average volume of the recurrent tumours” value stood at 423 mm^3. Further, the “tumour/normal tissue ratio of NIR signal” value in data set [5] is given as ~1. Further, the “average volume of the recurrent tumours” value in data set [3] is 1952 mm^3.
